Data: ChEMBL document CHEMBL1121371, “Antihypertensive 5,6-diarylpyridazin-3-ones” (1980)
“And” between values parts separate entries of the source, which are not always exact repeats. Equal entries are not always repeated.

What was measured:
Rattus norvegicus [1] = test: Antihypertensive activity in […] hypertensive rats was measured as average blood pressure at 100 mg/kg, po after 4 hours of postdose-2; assay type: functional
Rattus norvegicus [2] = test: Antihypertensive activity in spontaneously hypertensive rats was measured as average blood pressure at 10 mg/kg, p.o. after 24 hours of postdose-2; assay type: functional; conditions: route oral
Outline: (§1)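 Spontaneously hypertensive rats aged 12 to 16 weeks, in groups of five with systolic pressure of 170 mmHg or more. Oral dosing as a solution or suspension in 0.25% methylcellulose, 5 mL/kg, with a vehicle control group. Tail-cuff systolic pressure was read predose and 4 and 24 h after each of two doses. Values were compared with predose by Student's t test.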

Rattus norvegicus [3] = test: Antihypertensive activity in spontaneously hypertensive rats was measured as average blood pressure at 30 mg/kg, p.o. after 24 hours of postdose-1; assay type: functional; conditions: route oral; outline: as §1
Rattus norvegicus [4] = test: Antihypertensive activity in spontaneously hypertensive rats was measured as average blood pressure at 10 mg/kg, p.o. before predose; assay type: functional; conditions: route oral; outline: as §1
Rattus norvegicus [5] = test: Antihypertensive activity in DOCA hypertensive rats was measured as average blood pressure at 10 mg/kg, p.o. after 4 hours of postdose-1.; conditions: route oral
Rattus norvegicus [6] = test: Antihypertensive activity in DOCA hypertensive rats was measured as average blood pressure at 10 mg/kg, p.o. after 24 hours of postdose-2; conditions: route oral
Rattus norvegicus [7] = test: Antihypertensive activity in spontaneously hypertensive rats was measured as average blood pressure at 30 mg/kg, p.o. after 24 hours of postdose-2; assay type: functional; conditions: route oral; outline: as §1
Rattus norvegicus [8] = test: Antihypertensive activity in spontaneously hypertensive rats was measured as increase in heart rate at 30 mg/kg peroral dose; (+)=Increased heart rate; assay type: functional, organism-based; design: dose 30 mg/kg
Rattus norvegicus [9] = test: Antihypertensive activity in […] hypertensive rats was measured as average blood pressure at 100 mg/kg, p.o. after 4 hours of postdose-1; assay type: functional; conditions: route oral
Rattus norvegicus [10] = test: Antihypertensive activity in […] hypertensive rats was measured as average blood pressure at 50 mg/kg, p.o. after 24 hours of postdose-1; assay type: functional; conditions: route oral
Rattus norvegicus [11] = test: Antihypertensive activity in […] hypertensive rats was measured as average blood pressure at 50 mg/kg, p.o. after 4 hours of postdose-2; assay type: functional; conditions: route oral
Rattus norvegicus [12] = test: Antihypertensive activity in spontaneously hypertensive rats was measured as average blood pressure at 100 mg/kg, po after 24 hours of postdose-2; assay type: functional; outline: as §1
Rattus norvegicus [13] = test: Antihypertensive activity in […] hypertensive rats was measured as average blood pressure at 50 mg/kg, p.o. before predose; assay type: functional; conditions: route oral
Rattus norvegicus [14] = test: Antihypertensive activity in spontaneously hypertensive rats was measured as average blood pressure at 30 mg/kg, p.o. before predose; assay type: functional; conditions: route oral; outline: as §1
Rattus norvegicus [15] = test: Antihypertensive activity in […] hypertensive rats was measured as average blood pressure at 100 mg/kg, p.o. after 24 hours of postdose-2; assay type: functional; conditions: route oral
Rattus norvegicus [16] = test: Antihypertensive activity in […] hypertensive rats was measured as average blood pressure at 100 mg/kg, p.o. after 4 hours of postdose-1.; assay type: functional; conditions: route oral
Rattus norvegicus [17] = test: Antihypertensive activity in spontaneously hypertensive rats was measured as average blood pressure at 10 mg/kg, p.o. after 24 hours of postdose-1; assay type: functional; conditions: route oral; outline: as §1
Rattus norvegicus [18] = test: Antihypertensive activity in […] hypertensive rats was measured as average blood pressure at 100 mg/kg, p.o. after 24 hours of postdose-1; assay type: functional; conditions: route oral
Rattus norvegicus [19] = test: Antihypertensive activity in […] hypertensive rats was measured as average blood pressure at 50 mg/kg, p.o. after 4 hours of postdose-1; assay type: functional; conditions: route oral
Rattus norvegicus [20] = test: Antihypertensive activity in DOCA hypertensive rats was measured as average blood pressure at 25 mg/kg, p.o. after 4 hours of postdose-2; conditions: route oral
Rattus norvegicus [21] = test: Antihypertensive activity in spontaneously hypertensive rats was measured as average blood pressure at 100 mg/kg, p.o. before predose; assay type: functional; conditions: route oral; outline: as §1
Rattus norvegicus [22] = test: Antihypertensive activity in […] hypertensive rats was measured as average blood pressure at 50 mg/kg, p.o. after 24 hours of postdose-2; assay type: functional; conditions: route oral
Rattus norvegicus [23] = test: Antihypertensive activity in DOCA hypertensive rats was measured as average blood pressure at 25 mg/kg, po before predose
Rattus norvegicus [24] = test: Antihypertensive activity in spontaneously hypertensive rats was measured as average blood pressure at 100 mg/kg, p.o. after 4 hours of postdose-2; assay type: functional; conditions: route oral; outline: as §1
Rattus norvegicus [25] = test: Antihypertensive activity in spontaneously hypertensive rats was measured as average blood pressure at 100 mg/kg, p.o. after 24 hours of postdose-1.; assay type: functional; conditions: route oral; outline: as §1
Rattus norvegicus [26] = test: Antihypertensive activity in spontaneously hypertensive rats was measured as average blood pressure at 10 mg/kg, p.o. after 4 hours of postdose-1.; assay type: functional; conditions: route oral; outline: as §1
Rattus norvegicus [27] = test: Antihypertensive activity in DOCA hypertensive rats was measured as average blood pressure at 10 mg/kg, p.o. before predose; conditions: route oral
Rattus norvegicus [28] = test: Antihypertensive activity in spontaneously hypertensive rats was measured as average blood pressure at 100 mg/kg, p.o. after 4 hours of postdose; assay type: functional; conditions: route oral; outline: as §1
Rattus norvegicus [29] = test: Antihypertensive activity in DOCA hypertensive rats was measured as average blood pressure at 10 mg/kg, p.o. after 4 hours of postdose-2; conditions: route oral
Rattus norvegicus [30] = test: Antihypertensive activity in DOCA hypertensive rats was measured as average blood pressure at 25 mg/kg, p.o. after 24 hours of postdose-1; conditions: route oral
Rattus norvegicus [31] = test: Antihypertensive activity in spontaneously hypertensive rats was measured as increase in heart rate at 10 mg/kg peroral dose; (+)=Increased heart rate; assay type: functional, organism-based; design: dose 10 mg/kg
Rattus norvegicus [32] = test: Antihypertensive activity in spontaneously hypertensive rats was measured as increase in heart rate at 100 mg/kg peroral dose; (+)=Increased heart rate; assay type: functional, organism-based; design: dose 100 mg/kg
Rattus norvegicus [33] = test: Antihypertensive activity in spontaneously hypertensive rats was measured as average blood pressure at 30 mg/kg, p.o. after 4 hours of postdose-2; assay type: functional; conditions: route oral; outline: as §1
Rattus norvegicus [34] = test: Antihypertensive activity in DOCA hypertensive rats was measured as average blood pressure at 25 mg/kg, p.o. after 24 hours of postdose-2; conditions: route oral
Rattus norvegicus [35] = test: Antihypertensive activity in DOCA hypertensive rats was measured as average blood pressure at 10 mg/kg, p.o. after 24 hours of postdose-1; conditions: route oral
Rattus norvegicus [36] = test: Antihypertensive activity in spontaneously hypertensive rats was measured as average blood pressure at 10 mg/kg, p.o. after 4 hours of postdose-2; assay type: functional; conditions: route oral; outline: as §1
Rattus norvegicus [37] = test: Antihypertensive activity in […] hypertensive rats was measured as average blood pressure at 100 mg/kg, p.o. before predose; assay type: functional; conditions: route oral
Rattus norvegicus [38] = test: Antihypertensive activity in spontaneously hypertensive rats was measured as average blood pressure at 30 mg/kg, po after 4 hours of postdose-1.; assay type: functional; outline: as §1

SMILES: CC(=O)c1c(-c2ccc(Cl)cc2)c(-c2ccc(Cl)cc2)nn(CCO)c1=O
- BP (Rattus norvegicus [1]): 164 mmHg and 127 mmHg
- BP (Rattus norvegicus [2]): 197 mmHg
- BP (Rattus norvegicus [3]): 192 mmHg
- BP (Rattus norvegicus [4]): 202 mmHg
- BP (Rattus norvegicus [5]): 191 mmHg
- BP (Rattus norvegicus [6]): 210 mmHg
- BP (Rattus norvegicus [7]): 206 mmHg
- Heart rate (Rattus norvegicus [8]): Increased heart rate
- BP (Rattus norvegicus [9]): 169 mmHg
- BP (Rattus norvegicus [10]): 184 mmHg
- BP (Rattus norvegicus [11]): 182 mmHg
- BP (Rattus norvegicus [12]): 193 mmHg
- BP (Rattus norvegicus [13]): 224 mmHg
- BP (Rattus norvegicus [14]): 213 mmHg
- BP (Rattus norvegicus [15]): 195 mmHg and 130 mmHg
- BP (Rattus norvegicus [16]): 123 mmHg
- BP (Rattus norvegicus [17]): 203 mmHg
- BP (Rattus norvegicus [18]): 178 mmHg and 125 mmHg
- BP (Rattus norvegicus [19]): 171 mmHg
- BP (Rattus norvegicus [20]): 188 mmHg
- BP (Rattus norvegicus [21]): 218 mmHg
- BP (Rattus norvegicus [22]): 213 mmHg
- BP (Rattus norvegicus [23]): 235 mmHg
- BP (Rattus norvegicus [24]): 174 mmHg
- BP (Rattus norvegicus [25]): 185 mmHg
- BP (Rattus norvegicus [26]): 187 mmHg
- BP (Rattus norvegicus [27]): 224 mmHg
- BP (Rattus norvegicus [28]): 173 mmHg
- BP (Rattus norvegicus [29]): 188 mmHg
- BP (Rattus norvegicus [30]): 191 mmHg
- Heart rate (Rattus norvegicus [31]): Increased heart rate
- Heart rate (Rattus norvegicus [32]): Increased heart rate
- BP (Rattus norvegicus [33]): 164 mmHg
- BP (Rattus norvegicus [34]): 208 mmHg
- BP (Rattus norvegicus [35]): 192 mmHg
- BP (Rattus norvegicus [36]): 191 mmHg
- BP (Rattus norvegicus [37]): 222 mmHg and 125 mmHg
- BP (Rattus norvegicus [38]): 200 mmHg
